# Sampled rows, rich in hits. Any-hit rate of the full collection: about 3.3%.
# E-sel inducer: E-selectin induction on HUVECs; P16581; HUVEC E-selectin immunofluorescence imaging; normalized: neutral wells 0, TNF-alpha wells 100; activation, % at 7.58 µM; 260,000 compounds, 0.37% hits; AID 686992;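 active = mean E-selectin-positive cell signal at least 10% of the positive control, reached in at least 60% of replicates, without over 20% cell loss; inconclusive = no rule given, readout overlaps actives, possibly toxicity-flagged; inactive = the rest, including those meeting only one limit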
# Target sequence (P16581 whole entry, looked up): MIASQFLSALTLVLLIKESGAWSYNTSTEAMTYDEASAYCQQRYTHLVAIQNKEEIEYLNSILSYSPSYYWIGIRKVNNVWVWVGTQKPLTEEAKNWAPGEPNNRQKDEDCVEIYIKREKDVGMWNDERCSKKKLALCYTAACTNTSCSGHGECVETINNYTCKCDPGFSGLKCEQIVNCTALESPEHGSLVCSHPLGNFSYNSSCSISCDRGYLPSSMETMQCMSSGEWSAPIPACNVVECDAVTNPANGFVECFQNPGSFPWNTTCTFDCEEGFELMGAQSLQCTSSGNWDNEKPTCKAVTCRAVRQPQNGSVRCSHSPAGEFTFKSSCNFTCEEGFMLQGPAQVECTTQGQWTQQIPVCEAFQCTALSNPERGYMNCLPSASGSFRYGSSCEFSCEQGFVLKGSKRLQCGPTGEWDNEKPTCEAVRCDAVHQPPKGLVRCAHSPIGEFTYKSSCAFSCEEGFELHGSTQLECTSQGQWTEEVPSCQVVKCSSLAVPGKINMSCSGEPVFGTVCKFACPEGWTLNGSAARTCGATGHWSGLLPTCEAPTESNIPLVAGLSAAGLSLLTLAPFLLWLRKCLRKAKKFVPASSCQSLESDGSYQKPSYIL
#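 Material: HUVEC primary endothelial cells; Amount: 3,000 cells per well; Dosing: single concentration; Medium: EGM-2 growth medium on 0.1% gelatin-coated wells; Read-out basis: percent E-selectin-positive cells; Signal: immunofluorescence imaging; Control set: TNF-alpha, DMSO.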
# PglD inh: inhibitors of Campylobacter jejuni PglD acetyltransferase | purified PglD enzyme, DTNB colorimetric CoA detection | inhibition, % at 12.5 µM | 360,000 compounds, 0.098% hits; in the data active = inhibition above about 16%, passing the limit was not always enough; inconclusive = no clear call, values can overlap the other calls
# XiGFP reactiv: reactivates the inactive X chromosome in mouse fibroblasts. activation, % at 7.58 µM. 360,000 compounds, 0.055% hits. XiGFP mouse fibroblasts, % GFP-positive cells imaging, 3 d; cells co-treated with 5-aza-dC sensitizer; scaled so ellipticine positive control = 100%;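 active = mean normalized replicate activation at least 10% and every replicate at or above 10%; inconclusive = only one of the two criteria met; inactive = mean below 10% and not all replicates reach 10%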
#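 Material: XiGFP fibroblasts, SV40-immortalized. Buffer or medium: DMEM plus 5-aza-dC sensitizer. Compound: single concentration per compound, delivered by pin transfer. Times: 3 days compound exposure. Controls: ellipticine 6 µM.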
# FGF22 binding: shifts melting point of recombinant human FGF22; Q9HCT0; recombinant FGF22 thermal shift, SYPRO orange fluorescence; percent of sucrose octasulfate shift, DMSO zero; activity (Tm shift, normalised), % at 9.99 µM; 340,000 compounds, 1.5% hits;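 active = mean Tm shift, scaled 0 neutral to 100 positive control, at about 1.3% or above, every replicate too, limit read from the data; inconclusive = no clear call, values can overlap the other calls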
# C2C12 statin: suppressors of simvastatin-induced myotoxicity in C2C12 myotubes; ATP luminescence, 48 h; scaled: DMSO 0, geranylgeraniol control 100; rescue of ATP level, % at 7.49 µM; 330,000 compounds, 0.78% hits;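 active = mean ATP rescue above about 67%, or every replicate alone reaching that limit, limit read from the data, passing the limit was not always enough; inconclusive = no clear call, values can overlap the other calls; inactive = mean under the limit and some replicate under it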;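 note: myotubes were challenged with 10 µM simvastatin during compound exposure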
# DENV2 CPE: DENV2-induced cell death inhibition | 350,000 compounds, 1.7% hits | CPE inhibition, % at 9.99 µM | AID 651640 | DENV2-infected cells, cytopathic effect rescue, plate reader; in the data active = CPE inhibition above about 20%, passing the limit was not always enough; inconclusive = no clear call, values can overlap the other calls; tested in BHK-21 cells
# Numbers stand for hits; . = inactive; ? = inconclusive; / = no result given.
SMILES,E-sel inducer,PglD inh,XiGFP reactiv,FGF22 binding,C2C12 statin,DENV2 CPE
Cc1cc(C)n(CC(O)COc2ccc(Cl)cc2Cl)n1 (stereo not given),/,.,.,.,.,.
COc1ccc2c3c(n(C)c2c1)[C@@H](CO)N(C(C)=O)CC31CN(C(=O)C2CCOCC2)C1,.,/,.,.,/,.
C[C@@H]1CN([C@@H](C)CO)C(=O)c2cc(C#CC(C)(C)O)cnc2O[C@@H]1CN(C)Cc1cncnc1,.,.,.,.,.,23
CC1CC(=O)C(C(C2=C(O)CC(C)CC2=O)c2ccccc2)=C(O)C1 (stereo not given),.,.,.,.,100.8,.
CN(C)CC(=O)N1[C@H](CO)[C@@H](c2ccccc2)C12CN(CC1CCOCC1)C2,.,/,.,.,/,20.5
C[C@@H]1CN([C@@H](C)CO)C(=O)c2cc(NC(=O)Nc3ccc4c(c3)OCO4)ccc2O[C@@H](C)CCCCO[C@H]1CN(C)C(=O)C1CCCCC1,.,.,.,.,/,77
Cc1ccc(CNC(=O)C(CC(C)C)OC(=O)c2ccco2)cc1 (stereo not given),.,.,.,.,.,30.5
C[C@H](CO)N1C[C@H](C)[C@@H](CN(C)C(=O)NC2CCCCC2)OCCCC[C@H](C)Oc2ccc(NS(=O)(=O)c3cccs3)cc2C1=O,.,.,.,.,.,.
COc1ccc2c3c(n(C)c2c1)[C@H](CO)N(Cc1ccc(F)cc1)CC31CN(C)C1,.,/,.,.,/,.
NS(=O)(=O)c1ccc(N/N=C/c2ccccc2C(=O)O)c([N+](=O)[O-])c1,/,/,.,43.2,/,.
N#Cc1nc(COc2ccccc2)oc1N1CCOCC1,/,.,/,/,106,/
CC(O)CNc1nc(Cl)c(C#N)s1 (stereo not given),/,/,.,43,/,.
COc1cc(-c2cnc3c(NC(C)=O)cc(-c4ccccc4CN(C)C)cn23)cc(OC)c1OC,/,.,.,.,.,25
O=C(Nc1ccc2c(c1)OCO2)N[C@@H]1CC[C@@H](CCNC(=O)C2CC2)O[C@H]1CO,.,.,.,.,.,.
C[C@@H]1CN([C@@H](C)CO)C(=O)Cc2cc(NC(=O)Cc3cn(C)c4ccccc34)ccc2O[C@H]1CN(C)Cc1ccc(Oc2ccccc2)cc1,.,.,.,.,76.2,.
CN1C(=O)c2cccc3c(S(N)(=O)=O)ccc1c23,/,.,.,.,.,.
CCS(=O)(=O)c1ncc(Cl)c(C(=O)Nc2ccc(C)cc2)n1,/,.,.,.,126.9,.
CCC(=O)N1CC2(C1)[C@@H](c1ccccc1)[C@@H](CO)N2CCC(F)(F)F,.,/,.,.,/,.
CNC(=O)C[C@H]1CC[C@H]2[C@H](COc3ccc(NC(=O)Nc4cc(C)cc(C)c4)cc3C(=O)N2C)O1,.,.,.,.,.,46.2
O=C(Nc1ccc2c(c1)[C@H]1C[C@@H](CC(=O)N3CCOCC3)O[C@H](CO)[C@H]1O2)c1ccc2c(c1)OCO2,.,.,.,.,.,.
C[C@@H]1CN([C@@H](C)CO)C(=O)c2cc(-c3cccnc3)cnc2O[C@@H]1CN(C)C,.,.,.,.,.,.
O=[N+]([O-])c1ccccc1/C=C/CN1CCN(Cc2ccc3c(c2)OCO3)CC1,/,.,.,.,.,47.3
CO[C@H](CN(C)S(=O)(=O)c1cccc(Cl)c1)[C@H](C)CN([C@H](C)CO)S(=O)(=O)c1ccc(Cl)cc1,.,.,.,.,.,.
C[C@H](O)C#Cc1cnc2c(c1)C(=O)N([C@H](C)CO)C[C@H](C)[C@H](CN(C)C(=O)Nc1ccc(F)cc1)O2,.,.,.,.,.,.
C[C@H](CO)N1C[C@H](C)[C@H](CN(C)S(C)(=O)=O)Oc2ccc(NC(=O)C3CCCCC3)cc2C1=O,41,.,.,.,.,.
N#Cc1c(Nc2ccc(F)cc2)sc(C(=O)c2ccc(F)cc2)c1N,/,.,/,.,.,.
N#C[C@@H]1[C@@H](c2ccc(-c3ccc(F)cc3)cc2)[C@H](CO)N1C(=O)Cc1ccccc1,.,.,.,.,75,.
